In one assay the test system is Leishmania major. Kind of assay: Antileishmanial activity against Leishmania major promastigotes after 72 hrs by Neubauer chamber counting. The assay is classed as functional, organism-based.
In another assay the test system is Leishmania donovani. Description: Antileishmanial activity against Leishmania donovani promastigotes after 72 hrs by Neubauer chamber counting. The assay is classed as functional, organism-based. A digest of the protocol:
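Clinical isolate promastigotes grown at 24 °C in medium 199 with 10% fetal bovine serum, HEPES, sodium bicarbonate, penicillin and streptomycin. Cultures harvested after 6–7 days, washed three times in PBS, resuspended at 2 × 10^6 cells/mL and exposed to serial compound dilutions for 72 h at 24 °C with shaking. Amphotericin B positive control, DMSO negative control. Run in triplicate; IC50 from live-cell counts.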

Setting [1] is: Leishmania donovani, 72 h, read-out: IC50.

In brackets after ≈: the same amount, converted by molar mass.

In general, IC50 refers to the point on the concentration scale where inhibition reaches its midpoint.

With `CC1=C(C(=O)Nc2ccc(C(=O)/C=C/c3cccc([N+](=O)[O-])c3)cc2)C(c2ccc(C)cc2)NC(=S)N1` (configuration not stated), the IC50 with Leishmania major is 0.65 µg/mL (≈ 1.27 µM); in the assay with Leishmania donovani, “Not Active”.
In the case of `CC1=C(C(=O)/C=C/c2ccc(O)cc2)C(c2ccccc2)NC(=O)N1C` (configuration not stated), the IC50 with Leishmania major is 0.59 µg/mL (≈ 1.69 µM); in the assay on Leishmania donovani, “Not Active”.
For `COc1cc(C2NC(=O)NC(C)=C2C(C)=O)ccc1O` (configuration not stated), inhibition in the assay on Leishmania major was half-maximal at 0.71 µg/mL (≈ 2.57 µM) (IC50).
For the molecule `CC(=O)C1=C(CNc2ccc(C(=O)/C=C/c3ccccc3)cc2)N(C)C(=O)NC1c1ccccc1` (configuration not stated), the figures for the half-maximal inhibitory concentration (IC50) in the assay on Leishmania major and with Leishmania donovani (setting [1]) were 0.54 µg/mL (≈ 1.16 µM) and > 100 µg/mL, respectively.
Turning to `CC1=C(C(=O)/C=C/c2cccc([N+](=O)[O-])c2)C(c2ccccc2)NC(=O)N1C` (configuration not stated), the concentration for half-maximal inhibition (IC50) is 0.73 µg/mL (≈ 1.93 µM) in the assay with Leishmania major and “Not Active” in the assay on Leishmania donovani.
`CC(=O)C1=C(CNc2ccc(C(=O)/C=C/c3ccc(O)cc3)cc2)N(C)C(=O)NC1c1ccccc1` (configuration not stated): the half-inhibitory concentration (IC50) worked out at 0.51 µg/mL (≈ 1.06 µM) with Leishmania major and 7.5 µg/mL (≈ 15.6 µM) in the assay with Leishmania donovani (setting [1]).
In turn, `CCOC(=O)C1=C(C)NC(=S)NC1c1ccc(C)cc1` (configuration not stated) displayed a half-inhibitory concentration (IC50) in the assay on Leishmania major of 0.63 µg/mL (≈ 2.17 µM).
Same read-out and setting: the value for `CC(=O)C1=C(C)NC(=S)NC1c1ccccc1` (configuration not stated) was 0.78 µg/mL (≈ 3.17 µM).
For the molecule `CC1=C(C(=O)Nc2ccc(C(=O)/C=C/c3ccc(O)cc3)cc2)C(c2ccc(C)cc2)NC(=S)N1` (configuration not stated), the values for the IC50 in the assay on Leishmania major and in the assay on Leishmania donovani were 0.53 µg/mL (≈ 1.1 µM) and “Not Active”, respectively.
`CC(=O)C1=C(CNc2ccc(C(=O)/C=C/c3cccc([N+](=O)[O-])c3)cc2)N(C)C(=O)NC1c1ccccc1` (configuration not stated): the values for the IC50 with Leishmania major and with Leishmania donovani (setting [1]) were 0.67 µg/mL (≈ 1.31 µM) and > 100 µg/mL, respectively.
`COc1ccc(C2NC(=O)NC(C)=C2C(C)=O)cc1` (configuration not stated) showed an IC50 in the assay with Leishmania major of 0.69 µg/mL (≈ 2.65 µM).
Regarding `CC(=O)C1=C(CNc2ccc(C3=NNC(c4ccc(O)cc4)C3)cc2)N(C)C(=O)NC1c1ccccc1` (configuration not stated), the IC50 is 0.47 µg/mL (≈ 0.948 µM) with Leishmania major and 1.5 µg/mL (≈ 3.03 µM) with Leishmania donovani (setting [1]).
In turn, `CC(=O)C1=C(C)NC(=O)NC1c1cccc([N+](=O)[O-])c1` (configuration not stated) had an IC50 in the assay with Leishmania major of 0.67 µg/mL (≈ 2.43 µM).
On the same count and under the same terms, the value for `CC(=O)C1=C(C)NC(=O)NC1c1cccc(C)c1` (configuration not stated) was 0.89 µg/mL (≈ 3.64 µM); that for `CCOC(=O)C1=C(C)NC(=O)NC1c1ccccc1` (configuration not stated) was 0.99 µg/mL (≈ 3.8 µM).
For `CC1=C(C(=O)Nc2ccc(C(=O)/C=C/c3ccc(O)cc3)cc2)C(c2cccc(O)c2)NC(=S)N1` (configuration not stated), the concentration for half-maximal inhibition (IC50) in the assay with Leishmania major is 0.51 µg/mL (≈ 1.05 µM); in the assay on Leishmania donovani (setting [1]), 5.58 µg/mL (≈ 11.5 µM).
On to `CC(=O)C1=C(C)NC(=O)NC1c1ccccc1` (configuration not stated), for which half-maximal inhibition with Leishmania major (IC50) was put at 0.61 µg/mL (≈ 2.65 µM).
Regarding `CC(=O)C1=C(CNc2ccc(C(=O)/C=C/c3ccc(Cl)cc3)cc2)N(C)C(=O)NC1c1ccccc1` (configuration not stated), the values for the IC50 in the assay with Leishmania major and in the assay with Leishmania donovani (setting [1]) were 0.53 µg/mL (≈ 1.06 µM) and 4.4 µg/mL (≈ 8.8 µM), respectively.
With `COCC1=C(C(=O)OC)C(c2cccc([N+](=O)[O-])c2)NC(=O)N1` (configuration not stated), it took 0.95 µg/mL (≈ 2.96 µM) to reach half-maximal inhibition with Leishmania major (IC50).
Take `CC1=C(C(=O)Nc2ccc(C(=O)/C=C/c3cccc([N+](=O)[O-])c3)cc2)C(c2cccc(O)c2)NC(=S)N1` (configuration not stated): the IC50 was 0.58 µg/mL (≈ 1.13 µM) in the assay with Leishmania major and “Not Active” in the assay on Leishmania donovani.
`CC(=O)C1=C(C)N(C)C(=O)NC1c1ccccc1` (configuration not stated): the IC50 in the assay with Leishmania major was 0.63 µg/mL (≈ 2.58 µM).
As to `CC1=C(C(=O)/C=C/c2ccc(Cl)cc2)C(c2ccccc2)NC(=O)N1C` (configuration not stated), the 50% inhibitory concentration (IC50) in the assay with Leishmania major is 0.63 µg/mL (≈ 1.72 µM); in the assay on Leishmania donovani it was “Not Active”.
Molecule `CCOC(=O)C1=C(C)NC(=S)NC1c1cccc(O)c1` (configuration not stated) [MONASTROL] returned a half-inhibitory concentration (IC50) in the assay on Leishmania major of 0.65 µg/mL (≈ 2.22 µM).
As to `CC(=O)C1=C(CNc2ccc(C(=O)/C=C/c3ccc(N(C)C)cc3)cc2)N(C)C(=O)NC1c1ccccc1` (configuration not stated), the half-maximal inhibitory concentration (IC50) in the assay with Leishmania major is 0.71 µg/mL (≈ 1.4 µM); in the assay on Leishmania donovani, “Not Active”.

The values are drawn from ChEMBL document CHEMBL3784943, “Structure based medicinal chemistry-driven strategy to design substituted dihydropyrimidines as potential antileishmanial agents” (Eur J Med Chem, 2016).
